Assay results from ChEMBL document CHEMBL4715820, “Aglycone Ebselen and β-d-Xyloside Primed Glycosaminoglycans Co-contribute to Ebselen β-d-Xyloside-Induced Cytotoxicity” (J Med Chem, 2018).
Calls of active or inactive are those of the source. No cut-off for these calls is given here.

Legend:
HCT-116 [1] = experiment: Induction of apoptosis in human HCT-116 cells assessed as increase in early apoptosis level at 40 uM incubated for 24 hrs by annexin-V/propidium iodide staining based flow cytometry relative to control; assay type: functional, cell-based
How it was run: (§1)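 HCT116 cells were seeded at 6 × 10^4 cells/well and treated 24 h later in medium containing 0.1% DMSO, with DMSO alone as the control. Floating and trypsinized adherent cells were pooled and washed in binding buffer. They were stained with Annexin V/PI for 15 min at room temperature and read by flow cytometry. Early apoptotic cells were FITC+/PI−; late apoptotic cells were FITC+/PI+.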

NCI-H1299 = experiment: Cytotoxicity in human NCI-H1299 cells assessed as reduction in cell viability incubated for 48 hrs by resazurin dye based assay; assay type: functional; details: for IC50: NCI-H1299, 48 h
How it was run: (§2)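 Cells seeded at 2000/well, 24 h later exposed to serial dilutions (0.1% DMSO vehicle) in complete medium for 48 h; resazurin (2 mg/mL stock) then added for 16 h; fluorescence at 544 nm excitation/595 nm emission, proportional to living cells. Triplicate wells, repeated twice; IC50 from concentration-response.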

HT-29 = experiment: Cytotoxicity in human HT-29 cells assessed as reduction in cell viability incubated for 48 hrs by resazurin dye based assay; assay type: functional; details: for IC50: HT-29, 48 h; how it was run: as §2
A549 = experiment: Cytotoxicity in human A549 cells assessed as reduction in cell viability incubated for 48 hrs by resazurin dye based assay; assay type: functional; details: for IC50: A549, 48 h; how it was run: as §2
HCT-116 [2] = experiment: Induction of apoptosis in human HCT-116 cells assessed as increase in late apoptosis level at 40 uM incubated for 24 hrs by annexin-V/propidium iodide staining based flow cytometry relative to control; assay type: functional, cell-based; how it was run: as §1
HCT-116 [3] = experiment: Induction of cell cycle arrest at S phase in human HCT-116 cells at 40 uM incubated for 24 hrs by propidium iodide /RNase staining based flow cytometry; assay type: functional
How it was run: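 HCT116 cells (6 × 10^4/well) were seeded, then exposed 24 h later in complete medium, with 0.1% DMSO as the control. After 24 h, medium cells and trypsinized adherent cells were combined. Pellets were fixed in 70% ethanol at 4 °C overnight and stained with PI/RNase buffer for 15 min at room temperature. Phase distribution (G0/G1, S, G2/M) was measured by flow cytometry.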

HCT-116 [4] = experiment: Cytotoxicity in human HCT-116 cells assessed as reduction in cell viability incubated for 48 hrs by resazurin dye based assay; assay type: functional; details: for IC50: HCT-116, 48 h; how it was run: as §2
HCT-116 [5] = experiment: Induction of apoptosis in human HCT-116 cells assessed as increase in late apoptosis level at 40 uM incubated for 48 hrs by annexin-V/propidium iodide staining based flow cytometry relative to control
HCT-116 [6] = experiment: Induction of cell cycle arrest in human HCT-116 cells assessed as increase in G2/M cell population level at 20 uM incubated for 24 hrs by propidium iodide /RNase staining based flow cytometry relative to control; assay type: functional
How it was run: (§3)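 HCT116 cells (6 × 10^4/well, six-well plates) treated after 24 h for 24 h (12.5 or 15 μM for one conjugate, 20 μM for others; 0.1% DMSO vehicle); floating and trypsinized cells fixed in 70% ethanol at 4 °C overnight, stained with PI/RNase 15 min at room temperature, DNA content by flow cytometry; phase distribution versus control.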

[7] = Induction of GAG priming in CHO pgsA-745 cells assessed as change in UA-GalNAc relative intensity level at 10 uM incubated for 24 hrs by LC-MS analysis (reference value: 8.99); assay type: functional, Cricetulus griseus
How it was run: (§4)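 Disaccharide LC-MS: CHO pgsA-745 cells treated at 10 μM in 0.1% DMSO, GAGs purified from cells or medium, digested with 1 mU chondroitinase ABC (5 mM NH4Ac pH 7.0, 37 °C, 24 h); treated samples PMP-labelled, DMSO controls D5-PMP-labelled, mixed at equal cellular protein (1 mg), co-injected on C18 capillary LC, negative-ion MS; paired ion intensities compared.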

CHO [8] = experiment: Induction of GAG priming in CHO pgsA-745 cells assessed as increase in FGF7/GAGs/FGFR2B ternary complex formation at 10 uM incubated for 24 hrs by confocal microscopy; assay type: functional, cell-based; details: Cricetulus griseus
How it was run: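 Ternary complex assay: CHO pgsA-745 cells on coverslips treated 10 μM with 0.1% DMSO for 24 h at 37 °C, fixed in 4% formaldehyde 15 min, then incubated sequentially with FGFR2B-Fc, FGF7 and Protein A-Alexa Fluor 647; bound receptor imaged by confocal microscopy at 665 nm […].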

CHO [9] = experiment: Induction of GAG biosynthesis in CHO pgsA-745 cells assessed as increase in GlcN level in culture media at 10 uM incubated for 48 hrs by immunostaining based confocal microscopic analysis relative to control; assay type: functional, cell-based; details: Cricetulus griseus
CHO [10] = experiment: (§5) Induction of GAG biosynthesis in CHO pgsA-745 cells assessed as increase in GalN level at 10 uM incubated for 48 hrs by immunostaining based confocal microscopic analysis relative to control; assay type: functional; details: Cricetulus griseus
[11] = Induction of GAG priming in CHO pgsA-745 cells assessed as increase in delta-UA-GalNAc6S level in from the cell culture media at 10 uM incubated for 24 hrs by LC-MS analysis relative to control; assay type: functional; details: Cricetulus griseus, time 48 hrs, in the assay text read “incubated for 48 hrs” for “incubated for 24 hrs”; how it was run: as §4
[12] = Induction of GAG priming in CHO pgsA-745 cells assessed as increase in delta-UA-GalNAc4S level in from the cell culture media at 10 uM incubated for 24 hrs by LC-MS analysis relative to control; assay type: functional; details: Cricetulus griseus, time 48 hrs, in the assay text read “48 hrs” for “24 hrs”; how it was run: as §4
CHO [13] = experiment: Induction of GAG biosynthesis in CHO pgsA-745 cells assessed as increase in GalN level in culture media at 10 uM incubated for 48 hrs by immunostaining based confocal microscopic analysis relative to control; assay type: functional, cell-based; details: Cricetulus griseus
[14] = Induction of GAG priming in CHO pgsA-745 cells assessed as increase in non-sulfated delta-UA-GalNAc level in from the cell culture media at 10 uM incubated for 24 hrs by LC-MS analysis relative to control; assay type: functional; details: Cricetulus griseus, time 48 hrs, in the assay text read “incubated for 48 hrs” for “incubated for 24 hrs”; how it was run: as §4
[15] = Induction of GAG priming in CHO pgsA-745 cells assessed as change in UA-GalNAc6S relative intensity level at 10 uM incubated for 24 hrs by LC-MS analysis (reference value: 9.52); assay type: functional; details: Cricetulus griseus, time 48 hrs, in the assay text read “incubated for 48 hrs” for “incubated for 24 hrs”; how it was run: as §4
[16] = Induction of GAG priming in CHO pgsA-745 cells assessed as change in UA-GalNAc4S relative intensity level at 10 uM incubated for 24 hrs by LC-MS analysis (reference value: 1.01); assay type: functional; details: Cricetulus griseus, time 48 hrs, in the assay text read “incubated for 48 hrs” for “incubated for 24 hrs”; how it was run: as §4
CHO [17] = experiment: (§6) Induction of GAG biosynthesis in CHO pgsA-745 cells assessed as increase in GlcN level at 10 uM incubated for 48 hrs by immunostaining based confocal microscopic analysis relative to control; assay type: functional; details: Cricetulus griseus
[18] = Induction of GAG priming in CHO pgsA-745 cells assessed as change in UA-GalNAc relative intensity level at 10 uM incubated for 24 hrs by LC-MS analysis (reference value: 44.74); assay type: functional, Cricetulus griseus; how it was run: as §4
[19] = Induction of GAG priming in CHO pgsA-745 cells assessed as increase in non-sulfated delta-UA-GalNAc level in from the cell culture media at 10 uM incubated for 48 hrs by LC-MS analysis relative to control; details: Cricetulus griseus
HCT-116 [20] = experiment: Induction of cell cycle arrest in human HCT-116 cells assessed as G2/M cell population level at 15 uM incubated for 24 hrs by propidium iodide /RNase staining based flow cytometry; assay type: functional; how it was run: as §3
[21] = as §5; assay type: functional, Cricetulus griseus
HCT-116 [22] = experiment: Induction of cell cycle arrest in human HCT-116 cells assessed as G2/M cell population level at 12.5 uM incubated for 24 hrs by propidium iodide /RNase staining based flow cytometry; assay type: functional; how it was run: as §3
[23] = Induction of GAG priming in CHO pgsA-745 cells assessed as change in UA-GalNAc6S relative intensity level at 10 uM incubated for 24 hrs by LC-MS analysis (reference value: 29.19); assay type: functional; details: Cricetulus griseus, time 48 hrs, in the assay text read “incubated for 48 hrs” for “incubated for 24 hrs”; how it was run: as §4
HCT-116 [24] = experiment: Induction of cell cycle arrest in human HCT-116 cells assessed as increase in G2/M cell population level at 12.5 uM incubated for 24 hrs by propidium iodide /RNase staining based flow cytometry relative to control; assay type: functional; how it was run: as §3
[25] = Induction of GAG priming in CHO pgsA-745 cells assessed as change in UA-GalNAc4S relative intensity level at 10 uM incubated for 24 hrs by LC-MS analysis (reference value: 2.9); assay type: functional; details: Cricetulus griseus, time 48 hrs, in the assay text read “incubated for 48 hrs” for “incubated for 24 hrs”; how it was run: as §4
HCT-116 [26] = experiment: Induction of apoptosis in human HCT-116 cells assessed as increase in late apoptosis level at 7.5 uM […] by annexin-V/propidium iodide staining based flow cytometry relative to control; assay type: functional, cell-based
HCT-116 [27] = experiment: Induction of apoptosis in human HCT-116 cells assessed as early apoptosis level at 12.5 uM […] by annexin-V/propidium iodide staining based flow cytometry relative to control; assay type: functional
HCT-116 [28] = experiment: Induction of apoptosis in human HCT-116 cells assessed as increase in early apoptosis level at 7.5 uM […] by annexin-V/propidium iodide staining based flow cytometry relative to control; assay type: functional
[29] = as §6; assay type: functional, Cricetulus griseus
HCT-116 [30] = experiment: Induction of apoptosis in human HCT-116 cells assessed as late apoptosis level at 12.5 uM […] by annexin-V/propidium iodide staining based flow cytometry relative to control; assay type: functional
CHO [31] = experiment: Induction of GAG priming in CHO pgsA-745 cells assessed as increase in specific CS staining […] at 10 uM incubated for 24 hrs by immunostaining based flow cytometry; assay type: functional, cell-based; details: Cricetulus griseus
How it was run: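 CHO pgsA-745 cells treated 10 μM with 0.1% DMSO 24 h at 37 °C, trypsinized, fixed in 4% formaldehyde, digested with 1 mU chondroitinase ABC 20 min at 37 °C, stained overnight at 4 °C with mAb 2B6 then Alexa Fluor 488 anti-mouse secondary; fluorescence intensity read by flow cytometry.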

SMILES	Activity (HCT-116 [1])	IC50 (NCI-H1299) [µM]	IC50 (HT-29) [µM]	IC50 (A549) [µM]	IC50 (HCT-116 [4]) [µM]	Activity (HCT-116 [5])	Activity (HCT-116 [6])	Activity (CHO [8])	Activity (CHO [9])	fold change (FC) [11]	fold change (FC) [12]	Activity (CHO [13])	further results
O=c1c2ccccc2[se]n1-c1ccccc1 [EBSELEN]	Active	27.7	50.4	16.8	50								Activity (HCT-116 [2]): Active; Activity (HCT-116 [3]): Active
CC(=O)OC[C@H]1O[C@@H](n2[se]c3ccccc3c2=O)[C@H](OC(C)=O)[C@@H](OC(C)=O)[C@@H]1OC(C)=O	Active	19	11.9	20.4	18	Active	Active						
CC(=O)OC[C@H]1O[C@@H](O[C@H]2[C@H](OC(C)=O)[C@@H](OC(C)=O)[C@H](n3[se]c4ccccc4c3=O)O[C@@H]2COC(C)=O)[C@H](OC(C)=O)[C@@H](OC(C)=O)[C@H]1OC(C)=O	Active	34	32.3	36.5	24.2	Active	Active						
O[C@@H]1[C@@H](O)[C@H](Oc2ccccc2)OC[C@H]1O								inactive	Active	10.5	<=99	Active	fold change (FC) [7]: 100; Activity (CHO [10]): Active; fold change (FC) [14]: 11; fold change (FC) [15]: 100; fold change (FC) [16]: 100; Activity (CHO [17]): Active
CC(=O)OC[C@H]1O[C@@H](n2[se]c3ccccc3c2=O)[C@H](OC(C)=O)[C@@H](OC(C)=O)[C@H]1OC(C)=O	Active	21.6	19.3	25.2	17.8	Active	Active						
CC(=O)O[C@@H]1[C@@H](OC(C)=O)[C@H](OC(C)=O)CO[C@H]1n1[se]c2ccccc2c1=O		7	7.3	7	6.4			Active	inactive	3.4	34.5	inactive	fold change (FC) [18]: 100; Activity (NCI-H1299): Dose-dependent effect; Activity (HT-29): Dose-dependent effect; Activity (A549): Dose-dependent effect; fold change (FC) [19]: 2.24; Activity (HCT-116 [20]): 51.9%; fold change (FC) [21]: 27.6; Activity (HCT-116 [22]): 45.2%; fold change (FC) [23]: 100; fold change (FC) (HCT-116 [24]): 1.3; fold change (FC) [25]: 100; Activity (HCT-116 [26]): Active; Activity (HCT-116 [27]): 10.97%; fold change (FC) (HCT-116 [28]): 27.7; fold change (FC) [29]: 12.2; Activity (HCT-116 [30]): 13.18%; Activity (CHO [31]): Active; Activity (HCT-116 [4]): Dose-dependent effect
